# From PubChem BioAssay
# Shown are actives, neighbours in structure and some others; about 1.8% of the full set was active somewhere.
# UBC9 SUMO inh = blocks human SUMOylation mediated by UBC9. HTRF SUMOylation assay, SAE1/SAE2 + UBC9, in vitro. inhibition, % at 35 µM. 290,000 compounds, 0.36% hits. AID 2006; in the data active = inhibition above about 50%, passing the limit was not always enough; inconclusive = no clear call, values can overlap the other calls
# PABP FP inh = PABP-poly(A) binding inhibition; P11940; PABP-poly(A) RNA binding, fluorescence polarization; calls only at 35 µM; 290,000 compounds, 1% hits;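 also: calls also rest on retests at 20 µM and on dose response follow-up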
# Target sequence (P11940 whole entry, looked up): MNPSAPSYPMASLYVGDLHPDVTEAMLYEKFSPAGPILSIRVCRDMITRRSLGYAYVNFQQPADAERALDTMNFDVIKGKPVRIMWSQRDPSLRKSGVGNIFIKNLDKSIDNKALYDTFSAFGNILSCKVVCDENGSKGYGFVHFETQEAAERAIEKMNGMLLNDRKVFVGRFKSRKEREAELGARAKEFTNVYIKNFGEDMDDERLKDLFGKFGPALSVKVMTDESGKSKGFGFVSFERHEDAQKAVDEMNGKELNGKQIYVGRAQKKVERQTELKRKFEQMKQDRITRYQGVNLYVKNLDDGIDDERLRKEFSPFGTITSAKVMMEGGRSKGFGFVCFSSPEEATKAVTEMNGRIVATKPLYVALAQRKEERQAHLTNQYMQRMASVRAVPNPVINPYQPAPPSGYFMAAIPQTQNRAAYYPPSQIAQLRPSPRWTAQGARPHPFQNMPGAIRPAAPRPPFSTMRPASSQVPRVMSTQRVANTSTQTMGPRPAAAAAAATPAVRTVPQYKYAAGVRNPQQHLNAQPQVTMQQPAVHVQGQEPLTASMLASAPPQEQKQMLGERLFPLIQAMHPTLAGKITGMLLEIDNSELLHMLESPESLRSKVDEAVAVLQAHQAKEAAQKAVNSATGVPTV
# eIF4E-4G inh = blocks eIF4E binding to eIF4G. TR-FRET eIF4E-eIF4GI(517-606) binding, 2 h. AID 782. P63073+Q04637. inhibition, % at 21.7 µM. 220,000 compounds, 0.37% hits;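 active = inhibition above about 30%, limit read from the data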;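 also: 0% = full FRET control wells and 100% = background wells lacking eIF4GI fragment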
# MLLE-PAM2 inh = inhibitors of microRNA-mediated deadenylation, human PABP1 MLLE binding | 360,000 compounds, 0.36% hits | AID 588489 | P11940 | GST-MLLE / FITC-PAM2 fluorescence polarization | inhibition, % at 20 µM; in the data active = inhibition above about 35%, passing the limit was not always enough;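 also: plate controls were DMSO wells with GST-MLLE for no effect and wells lacking GST-MLLE protein for full effect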
# eIF4H inh = inhibitors of RNA binding by human eIF4H; 290,000 compounds, 0.94% hits; Q15056; eIF4H fluorescence polarization binding assay; inhibition, % at 35 µM; AID 2012;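 also: calls also rest on retests at 20 µM and on dose response follow-up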
# HCV core dimer = blocks dimerization of HCV core protein. inhibition, % at 5 µM. 300,000 compounds, 0.33% hits. TR-FRET GST/Flag-core106 dimerization, 1536-well;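 active = inhibition above the mean of all tested compounds plus 3 SD, set per screening campaign, cut at about 45% in these data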
#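 Material: Tagged HCV core106 pair (GST and Flag) | Amount: GST-core106 13.5 nM, Flag-core106 17 nM | Medium: KF-containing HEPES buffer, pH 7.45, DTT, CHAPS, BSA | Reagent: Eu donor and XL665 acceptor anti-tag antibodies | Schedule: 4 h at 22.5 °C | Technique: Time-resolved FRET, ex 340 nm, em 617 and 671 nm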
# The depositor's hits bear a star; i = inactive; ? = inconclusive; . = no result shown; + = active, no number; [ ] = dose if it differs, or a comment. Unless noted, no rule for the calls is given here.
SMILES,UBC9 SUMO inh,PABP FP inh,eIF4E-4G inh,MLLE-PAM2 inh,eIF4H inh,HCV core dimer
O=[N+]([O-])c1ccc2nc(CN3CCCCC3)[nH]c2c1,14.2,i,0.3,3.3,-10.5,0.0
Cc1ccc(N=Nc2c(C)[nH]n(C(N)=S)c2=O)cc1C,12.4,i,-0.1,25.5,-0.4,-9.5
CC(C)c1ccc(/C=N/n2c(COc3ccccc3)n[nH]c2=S)cc1,-39.8,i,.,-80.1,4.6,5.6
Cc1ccc(NC(=O)Cn2c(=S)[nH]c3ccccc32)cc1,-2.2,i,1.0,-76.2,7.6,0.2
Cc1c(NC(=O)c2cc(CC(C)C)on2)c(=O)n(-c2ccccc2)n1C,5.9,i,33.8*[fluorescence artefact?],1.8,-15.4,-2.3
CCOC(=O)C1CCCN(C(=O)CCc2nnc(-c3ccc(C(C)=O)s3)o2)C1 (stereo not drawn),15.1,i,.,-10.5,-8.8,0.8
N#Cc1c(NC(=O)CCN2C(=O)c3ccccc3C2=O)oc(-c2ccccc2)c1-c1ccccc1,4.0,i,1.6,6.3,-5.7,24.0
COc1ccc(C(=O)Nc2nnc(Cc3ccccc3)s2)c(OC)c1,-27.1,i,.,2.1,-2.5,67.7*
COc1ccc(C2C(C#N)=C(N)OC3=C2C(=O)CC(C)(C)C3)c([N+](=O)[O-])c1OC (stereo not drawn),4.5,i,-4.4,45.1*,-8.1,2.0
CC[n+]1c(C)sc2sc3ccccc3c21,10.4,+,-2.3,.,15.2,0.4
O=C1C=C(c2ccoc2)N2CCC[C@H]2C1,.,.,.,11.5,.,.
Cc1ccnc(NS(=O)(=O)c2ccc(NC(=O)Cc3ccc(F)cc3)cc2)n1,-15.0,i,.,-3.2,-5.1,7.8
CCOC(=O)C1=C(O)/C(=C\c2sccc2C)N=C1C,13.7,+,23.0,9.5,77.5*,-8.0
Cc1ccc(N2CC(C(=O)Nc3nnc(SCC(=O)NCC4CCCO4)s3)CC2=O)cc1C (stereo not drawn),-4.2,i,.,-81.6,-1.2,26.9
N#CC1=C(N)SC(N)=C(C#N)C1CCC1CCCCC1,2.6,+,-17.8,.,121.5,13.3
CCOc1cc2c(C#N)c(N3CCNCC3)nc(N)c2c(N)n1,87.1*,?,-5.4,-6.2,?,-10.8
CCCC1(CC)C(=O)NC(=O)N=C1N (stereo not drawn),.,.,.,4.0,.,.
COc1ccccc1NC(=O)C1=C(C)NC(=O)NC1c1cc(C)cs1 (stereo not drawn),-2.3,+,-1.6,-3.2,0.6,5.8
COc1cccc(N=C2NC(=O)/C(=C/c3cc([N+](=O)[O-])ccc3O)S2)c1,17.0,i,.,-59.1,65.5,14.7
O=C(CCCSc1nc2ccccc2c(=O)[nH]1)c1ccc(F)cc1,-10.9,i,0.9,-12.7,83.9*,0.5
O=C(Nc1ccc(S(=O)(=O)Nc2nccs2)cc1)c1nn(-c2ccc(F)cc2)ccc1=O,20.7,+,.,6.4,79.9*,31.9
CCCCc1ccc(-c2csc(/C(C#N)=C/c3ccc(C)o3)n2)cc1,41.9,i,9.3,-58.4,26.0,1.9
CCCCCn1c(=O)c(C(=O)c2ccccc2)nc2ccccc21,20.4,+,1.6,-6.2,-13.8,-0.9
CC1CCCCN1C(=O)COC(=O)c1cccc(NS(=O)(=O)c2ccccc2)c1 (stereo not drawn),.,.,.,-3.7,.,-0.7
Cc1[nH]n(C(N)=S)c(=O)c1N=Nc1ccc(S(=O)(=O)N2CCCCCC2)cc1,10.0,i,4.4,39.9*,-3.7,2.6
SMILES,UBC9 SUMO inh,PABP FP inh,eIF4E-4G inh,MLLE-PAM2 inh,eIF4H inh,HCV core dimer
O=C(Cc1cccs1)Nc1nnc(CCc2ccccc2)s1,-13.1,i,4.6,-1.4,5.7,11.8
Nc1c(S(=O)(=O)c2ccccc2)c2nc3ccccc3nc2n1/N=C/c1ccco1,39.9,+,-0.3,-36.4,64.0,20.7
Cc1ccc(S(=O)(=O)NC(=O)C2(C)CCN2C(=O)CC2CCCC2)nc1 (stereo not drawn),.,.,.,-4.6,.,.
CCOc1cc(C(=S)N2CCCC2)ccc1O,-24.2,i,.,28.0,6.8,-8.9
O=C1CCCC(O)=C1Sc1ccccc1C(=O)O,24.2,i,7.5,8.7,86.8*,5.1
O=C1CC(=O)N(Cc2ccco2)C(=O)N1,26.7,i,31.3*,-105.3,?,-29.4
COc1cc2c(c(OCC(=O)NC(C)C)c1)C(=O)O[C@@H](C)CCCC(=O)CCCCC2,-9.0,i,.,51.7*,69.8,-0.3
O=C1C=CC(=Nc2cccc3c2C(=O)c2ccccc2-3)O1,.,.,.,56.3*,.,.
CSc1nc(N)nc2c1ncn2CC(=O)NCCNc1ccc([N+](=O)[O-])cn1,.,.,.,9.5,.,.
CSc1nc(N)nc(SCC(=O)OC(C)C)c1C#N,20.8,i,-0.8,-14.1,-4.0,-2.2
CCc1ccccc1NC(=O)CCS(=O)(=O)c1ccc(OC)cc1,12.8,i,.,15.8,54.1*,-288.0
Cc1ccc(NC(=O)CSc2nc(-c3ccco3)nc3cc(=O)[nH]n23)c(Cl)c1,16.4,+,.,-4.1,85.7*,4.1
CC(=O)NC1C(=O)N(CCN2CCOCC2)c2ccc(Br)cc21 (stereo not drawn),62.2*,i,.,7.4,-10.6,0.7
O=C(CSc1ccc2nnc(-c3ccccc3)n2n1)N1CCCCC1,.,.,.,40.4*,.,2.4
Nc1cccc2c1C(=O)N(c1ccccc1)C2=O,.,.,.,47.9*,.,4.0
CC1CCCN(Cc2ccc(OCc3ccccc3)cc2)C1 (stereo not drawn),-3.5,i,.,-6.0,0.4,5.8
O=C1/C(=C\c2ccco2)SC(=S)N1c1ccccc1,25.6,i,-3.8,2.5,86.0,-5.4
CC(C)CCN1C(=O)c2ccc(C(=O)Nc3ccc(O)cc3C(=O)O)cc2C1=O,8.5,+,.,1.7,81.1*,8.1
CCOc1ncccc1C(=O)Nc1cccc(S(=O)(=O)N2CCOCC2)c1,.,.,.,0.4,.,.
COc1nccnc1NS(=O)(=O)c1ccc(NC(=S)NC(=O)/C=C/c2ccccc2)cc1,-7.7,i,-2.5,45.5*,1.0,3.3
COc1ccc(C2=CC(c3ccco3)n3ncnc3N2)cc1 (stereo not drawn),46.7,i,0.4,143.5,?,.
CN(C(=O)CN1C(=O)c2ccccc2S1(=O)=O)C1CCCCC1,.,.,.,-13.8,.,.
O=S(=O)(c1cccc(F)c1)N1CCc2sccc2C1c1ccc(OC(F)(F)F)cc1 (stereo not drawn),-7.1,i,5.2,4.1,-10.2,0.1
COc1ccc(C2CC(c3ccccc3)=NN2c2ccc(C(N)=O)cc2)cc1 (stereo not drawn),20.7,i,.,0.4,0.2,9.3
